Measured values reported in ChEMBL document CHEMBL1212766, “Dose escalation study of the safety, tolerability, and pharmacokinetics of nemonoxacin (TG-873870), a novel potent broad-spectrum nonfluorinated quinolone, in healthy volunteers” (Antimicrob Agents Chemother, 2010).
Values after ≈ are worked out from the molar mass of the structure shown.

Legend:
Homo sapiens [1] = assay: Toxicity in healthy human assessed as occurrence of pruritus at 125 […], po; assay type: organism-based; parameters: route oral; settings: in vivo
Homo sapiens [2] = assay: Clearance in healthy human at 250 mg, po administered as single dose; settings: in vivo
Homo sapiens [3] = assay: Toxicity in healthy human assessed as occurrence of headache at 125 […], po; assay type: organism-based; parameters: route oral; settings: in vivo
Homo sapiens [4] = assay: Terminal volume of distribution in healthy human at 250 mg, po administered as single dose; settings: in vivo
Staphylococcus aureus = assay: Ratio of fCmax to MIC90 for methicillin-resistant Staphylococcus aureus; assay type: functional
How it was run: (§1)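 Fasted healthy adults got a single oral 500 mg dose with 240 ml water. Plasma was sampled predose to 96 h and assayed by LC-MS/MS (5–5,000 ng/ml). Cmax was read from individual profiles, and AUC0-∞ came from linear trapezoid plus extrapolation. Free fraction was measured by ultrafiltration (30,000 MWCO) of 0.5 and 6 h plasma. Free exposure was divided by the isolate MIC90.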

Homo sapiens [5] = assay: Toxicity in healthy human assessed as occurrence of headache at 500 […], po; assay type: organism-based; parameters: route oral; settings: in vivo
Homo sapiens [6] = assay: Toxicity in healthy human assessed as occurrence of headache at 1000 […], po; assay type: organism-based; parameters: route oral; settings: in vivo
[7] = Tmax in healthy human at 250 mg, po administered as single dose; settings: in vivo
Homo sapiens [8] = assay: Toxicity in healthy human assessed as occurrence of abdominal pain at 1000 […], po; assay type: organism-based, Abdomen; parameters: route oral; settings: in vivo
How it was run: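 Double-blind, placebo-controlled single ascending oral dose; two placebo and six active subjects per cohort. Adverse events were recorded throughout the dosing period and at follow-up, with confinement to 96 h after dosing. Results are reported as number and percentage of subjects with the event (n/N × 100).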

[9] = Cmax in healthy human at 1500 mg, po administered as single dose; settings: in vivo
Homo sapiens [10] = assay: Toxicity in healthy human assessed as occurrence of nausea at 1500 […], po; assay type: organism-based; parameters: route oral; settings: in vivo
Homo sapiens [11] = assay: Toxicity in healthy human assessed as occurrence of headache at 50 […], po; assay type: organism-based; parameters: route oral; settings: in vivo
[12] = Terminal phase elimination half-life in healthy human at 25 […], po administered single dose; assay type: ADME, organism-based; parameters: route oral; settings: in vivo
How it was run: (§2)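 After one fasted oral dose (six healthy subjects per cohort), plasma was sampled from 0.5 to 96 h and assayed by LC-MS/MS (LLOQ 5 ng/ml). λz came from least-squares regression on at least the last three log-concentration points, and t1/2 = 0.693/λz. Values are means (SD).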

Homo sapiens [13] = assay: Toxicity in healthy human assessed as occurrence of pruritus at 500 […], po; assay type: organism-based; parameters: route oral; settings: in vivo
[14] = Tmax in healthy human at 1500 […], po administered as single dose; assay type: ADME, organism-based; parameters: route oral; settings: in vivo
How it was run: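 Tmax was read by visual inspection of individual plasma concentration–time profiles. Plasma was sampled at 0.5-h steps early on and then out to 96 h, and assayed by LC-MS/MS. Subjects were fasted healthy volunteers, six per cohort, given one oral dose with 240 ml water. Values are means (SD).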

Streptococcus pneumoniae [15] = assay: Ratio of fAUC to MIC90 for penicillin-resistant Streptococcus pneumoniae; assay type: functional; how it was run: as §1
Homo sapiens [16] = assay: AUC (0 to infinity) in healthy human at 250 […], po administered as single dose; assay type: ADME, organism-based, Plasma; parameters: time infinity, route oral; settings: in vivo
Homo sapiens [17] = assay: AUC (0 to infinity) in healthy human at 25 […], po administered as single dose; assay type: ADME, organism-based, Plasma; parameters: time infinity, route oral; settings: in vivo
Homo sapiens [18] = assay: Toxicity in healthy human assessed as occurrence of erythema at 1000 […], po; assay type: organism-based; parameters: route oral; settings: in vivo
Homo sapiens [19] = assay: Terminal volume of distribution in healthy human at 500 mg, po administered as single dose; settings: in vivo
[20] = Terminal phase elimination half-life in healthy human at 250 […], po administered single dose; assay type: ADME, organism-based; parameters: route oral; settings: in vivo; how it was run: as §2
Homo sapiens [21] = assay: Clearance in healthy human at 50 […], po administered as single dose; assay type: ADME, organism-based; parameters: route oral; settings: in vivo
How it was run: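 Randomized, double-blind, placebo-controlled single ascending oral dose in fasted healthy subjects (six on drug per cohort, with 240 ml water). Plasma sampled predose through 96 h and assayed by validated LC-MS/MS over 5–5,000 ng/ml. Oral clearance (CL_o) came from noncompartmental analysis, with AUC_0-∞ from linear trapezoids plus C_last/λz. Values are means (SD).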

[22] = Renal clearance in healthy human at 25 mg, po administered as single dose; settings: in vivo, read-out: CL_renal (converted)
Homo sapiens [23] = assay: Terminal volume of distribution in healthy human at 1500 mg, po administered as single dose; settings: in vivo
Homo sapiens [24] = assay: Terminal volume of distribution in healthy human at 25 mg, po administered as single dose; settings: in vivo
[25] = Terminal phase elimination half-life in healthy human at 125 […], po administered single dose; assay type: ADME, organism-based; parameters: route oral; settings: in vivo; how it was run: as §2
Streptococcus pneumoniae [26] = assay: Ratio of fCmax to MIC90 for Streptococcus pneumoniae; assay type: functional; how it was run: as §1
[27] = Cmax in healthy human at 25 mg, po administered as single dose; settings: in vivo
Homo sapiens [28] = assay: Toxicity in healthy human assessed as occurrence of headache at 1500 […], po; assay type: organism-based; parameters: route oral; settings: in vivo
Homo sapiens [29] = assay: Toxicity in healthy human assessed as occurrence of pruritus at 50 […], po; assay type: organism-based; parameters: route oral; settings: in vivo
Homo sapiens [30] = assay: Toxicity in healthy human assessed as occurrence of contact dermatitis at 250 […], po; assay type: organism-based; parameters: route oral; settings: in vivo
How it was run: (§3)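 Randomized, double-blind, placebo-controlled single ascending oral doses in healthy volunteers (cohorts of 6 active, 2 placebo; 25–1,500 mg). After a 10-h fast, dose given with 240 ml water; fasting continued 4 h. Subjects were confined to 96 h postdose. AEs were recorded throughout dosing and at follow-up, reported as number and percentage of subjects with events per treatment.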

Streptococcus pneumoniae [31] = assay: Antimicrobial activity against penicillin-resistant Streptococcus pneumoniae; assay type: functional
Streptococcus pneumoniae [32] = assay: Ratio of fAUC to MIC90 for Penicillin-sensitive Streptococcus pneumoniae; assay type: functional; how it was run: as §1
Homo sapiens [33] = assay: Toxicity in healthy human assessed as occurrence of ear pain at 1500 […], po; assay type: organism-based; parameters: route oral; settings: in vivo
Homo sapiens [34] = assay: Toxicity in healthy human assessed as occurrence of contact dermatitis at 25 […], po; assay type: organism-based; parameters: route oral; settings: in vivo; how it was run: as §3
Streptococcus pneumoniae [35] = assay: Antimicrobial activity against ciprofloxacin-resistant Streptococcus pneumoniae; assay type: functional
Homo sapiens [36] = assay: Toxicity in healthy human assessed as occurrence of oral hypoesthesia at 500 […], po; assay type: organism-based; parameters: route oral; settings: in vivo
[37] = Clearance in healthy human assessed as recovery of unchanged drug in urine at 500 mg, po administered as single dose; settings: read-out: Recovered in urine
Homo sapiens [38] = assay: Toxicity in healthy human assessed as occurrence of headache at 25 […], po; assay type: organism-based; parameters: route oral; settings: in vivo
Homo sapiens [39] = assay: Clearance in healthy human at 1000 mg, po administered as single dose; settings: in vivo
Homo sapiens [40] = assay: Toxicity in healthy human assessed as occurrence of pustular rashes at 125 […], po; assay type: organism-based; parameters: route oral; settings: in vivo

**Q.** Which results are given for `COc1c(N2C[C@@H](C)C[C@H](N)C2)ccc2c(=O)c(C(=O)O)cn(C3CC3)c12` [NEMONOXACIN]?
**A.** Activity (Homo sapiens [1]): 0%; CL (Homo sapiens [2]): 0.24 L/h/kg; Activity (Homo sapiens [3]): 0%; Vbeta (Homo sapiens [4]): 3.58 L/kg; Ratio (Staphylococcus aureus): 48; Activity (Homo sapiens [5]): 0%; Activity (Homo sapiens [6]): 17%; Tmax [7]: 55.2 min; Activity (Homo sapiens [8]): 0%; Cmax [9]: 12100 ng/mL; Activity (Homo sapiens [10]): 17%; Activity (Homo sapiens [11]): 0%; half-life [12]: 583 min; Activity (Homo sapiens [13]): 0%; Tmax [14]: 2.67 h; Ratio (Streptococcus pneumoniae [15]): 906; AUC (Homo sapiens [16]): 15.45 µg·h/mL; AUC (Homo sapiens [17]): 1.19 µg·h/mL; Activity (Homo sapiens [18]): 17%; Vbeta (Homo sapiens [19]): 4.25 L/kg; half-life [20]: 652 min; CL (Homo sapiens [21]): 0.23 L/h/kg; CL renal [22]: 3 mL/min/kg; Vbeta (Homo sapiens [23]): 3.42 L/kg; Vbeta (Homo sapiens [24]): 4.21 L/kg; half-life [25]: 668 min; Ratio (Streptococcus pneumoniae [26]): 191; Cmax [27]: 150 ng/mL; Activity (Homo sapiens [28]): 17%; Activity (Homo sapiens [29]): 17%; Activity (Homo sapiens [30]): 0%; MIC90 (Streptococcus pneumoniae [31]): 0.03 µg/mL (≈ 0.0808 µM); Ratio (Streptococcus pneumoniae [32]): 1812; Activity (Homo sapiens [33]): 0%; Activity (Homo sapiens [34]): 50%; MIC90 (Streptococcus pneumoniae [35]): 0.12 µg/mL (≈ 0.323 µM); Activity (Homo sapiens [36]): 0%; dose excreted [37]: 34.1%; Activity (Homo sapiens [38]): 0%; CL (Homo sapiens [39]): 0.22 L/h/kg; Activity (Homo sapiens [40]): 17%
